In this experiment the test system is Jurkat/DNR viability with daunorubicin, trypan blue, 3 d. The experiment can be described thus: ABCB1-mediated resistance reversal in Jurkat/DNR – cell-based, trypan blue viability, one SAR set, SAR follow-up (AID 2833). Conditions: for CC50: measured here: toxicity without chemotherapeutic (TD50). Put shortly: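 Material: Daunorubicin-resistant Jurkat/DNR human T-cell line; dosing: test compound series spanning 1–100 µM, three logs; schedule: 3-day compound exposure with daunorubicin; signal: trypan blue exclusion, cell counts by light microscopy; measure: compound level giving 50% viability loss (CR50)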

Active and inactive are the calls of the source.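 The calls were made as follows: active = toxic dose over reversal dose above 10, when toxic dose is under 15 µM; inactive = the rest.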

These results are taken from PubChem BioAssay AID2833 (NMMLSC, 2010).

What is called EC50 is the midpoint of the concentration-response curve. As usually defined, the CC50 is the concentration at which the toxic effect on the cells reaches its halfway point.

Regarding `COc1ccc(-c2nn(-c3ccccc3)cc2/C=C/C(=O)N2CCN(c3ccccn3)CC2)cc1`, the EC50 is 9.9 µM (inactive) and the CC50 worked out at 15.2 µM.
On the same counts, the results for `N#Cc1ccc(-c2ccc(OCC(=O)NCCc3ccccc3)cc2)cc1` are 43.8 µM (inactive) and 21.4 µM.
On the same counts, the results for `O=[N+]([O-])c1ccc(Nc2nc(Cl)nc(NCCO)n2)cc1` are 9.67 µM (inactive) and 12.8 µM.
In the case of `CCOC(=O)c1c(NC(=O)CSc2ncccn2)sc2c1CCN(Cc1ccccc1)C2`, the EC50 is 8.81 µM (inactive) and the CC50 is 5.1 µM.
The corresponding values for `CNc1nc2cc([N+](=O)[O-])c([N+](=O)[O-])cc2nc1NC` are 15.2 µM (inactive) and 6.2 µM.
The corresponding values for `Cc1cc(C)c(C#N)c(SCc2c(F)cccc2[N+](=O)[O-])n1` are 29.4 µM (inactive) and 3.05 µM.
On the same counts, the results for `CC1=NN(c2ccc([N+](=O)[O-])cc2)C(=O)/C1=C/N(C)C` are 34.5 µM (inactive) and 34.5 µM.
On to `CCN(CC)P(=O)(Nc1cccc(C(F)(F)F)c1)c1ccc(N(C)C)cc1NC(=O)c1ccco1` (stereo not given), for which the EC50 is 4.72 µM (inactive) and the CC50 stood at 4.54 µM.
Turning to `CCOC(=O)c1cccc(NC(=O)c2cnc3ccccc3n2)c1`, the EC50 is 13.3 µM (inactive) and the CC50 was determined as 15 µM.
As to `Cc1nc2cc(-c3cccc(F)c3)nn2c(N2CCN(C(=O)c3ccco3)CC2)c1C`, the EC50 was 1.18 µM and the CC50 was > 100 µM.
As to `COc1ccc(/C=N/NC(=O)c2cccnc2)cc1CN1CCN(c2ccc(F)cc2)CC1`, the EC50 was 17.5 µM (inactive) and the CC50 is 24.1 µM.
For the molecule `CCCCN(C)C1=CC2=CC(=C(C#N)C#N)CCC2CC1` (stereo not given), the EC50 is 12.5 µM (inactive) and the half-maximal cytotoxic concentration (CC50) came to 15.2 µM.
Take `COC(=O)c1ccc(C(C(=O)NC2CCCCC2)N(Cc2ccccc2)C(=O)Cc2cccs2)cc1` (stereo not given): the EC50 is 10.3 µM (inactive) and the CC50 worked out at 8.81 µM.
On the same counts, the results for `CCCCn1c(O)c(N=Nc2ccccn2)c2ccccc21` are 13.3 µM (inactive) and 13.3 µM.
`O=[N+]([O-])c1ccccc1-c1nc(-c2ccc(Br)o2)no1`: the EC50 is 14.6 µM (inactive) and the CC50 came out at 14.6 µM.
